Source: ChEMBL document CHEMBL1157183, “Synthesis and discovery of a novel pyrazole derivative as an inhibitor of apoptosis through modulating integrin beta4, ROS, and p53 levels in vascular endothelial cells” (2008)
Activity calls are given as the source filed them. The calls are words filed in the database; no cut-off is given here.

Legend:
HUVEC [1] = test: Increase in cell viability of HUVEC cells at 25 uM; format: functional, cell-based; conditions: Homo sapiens
How it was run: (§1)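 Sub-confluent HUVECs, passages 10–20, were washed and cultured in M199 without serum and FGF-2. They were treated at 5, 10, 20, 25, 50 and 100 µM (DMSO vehicle at a non-toxic final level). Viability was measured by MTT at 24 and 48 h against deprived control and full-medium normal cells; n = 3.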

HUVEC [2] = test: Decrease in integrin beta4 level in HUVEC cells at 25 uM after 24 hrs in absence of serum and FGF2; format: functional, Homo sapiens
How it was run: (§2)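 HUVECs, passages 10–20, grown to sub-confluence, washed and switched to basal M199 without FBS and FGF-2; 25 µM in DMSO for 12, 24 or 48 h. Comparators were cells kept in M199 with 20% FBS plus 70 ng/mL FGF-2 and cells in basal medium alone. Immunofluorescence used rabbit anti-human integrin β4 and FITC-IgG secondary, read by laser scanning confocal microscopy as relative fluorescence intensity; n = 3.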

HUVEC [3] = test: Decrease in serum and FGF2 deprivation-induced p53 level in HUVEC cells; format: functional, cell-based; conditions: Homo sapiens
How it was run: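 Serum/FGF-2-deprived HUVECs (basal M199) received 25 µM for 12, 24 and 48 h. Comparators were cells in M199 with 20% FBS and 70 ng/mL FGF-2 and untreated deprived cells. p53 was detected by immunofluorescence with rabbit anti-human p53 and FITC-IgG secondary, semiquantified as relative intensity by confocal microscopy; n = 3.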

HUVEC [4] = test: Suppression of apoptosis in HUVEC cells at 25 uM by MTT assay; format: functional, cell-based; conditions: Homo sapiens; how it was run: as §1
HUVEC [5] = test: Inhibition of DNA fragmentation in HUVEC cells at 25 uM after 24 hrs by TUNEL assay; format: functional, cell-based; conditions: Homo sapiens
How it was run: (§3)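 TUNEL staining was done on HUVECs deprived of serum and FGF-2 (basal M199) and treated with 25 µM for 24 h. Apoptotic cells were quantified as a percentage from fluorescent micrographs, relative to deprived control and to cells in M199 with 20% FBS plus 70 ng/mL FGF-2.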

HUVEC [6] = test: Induction of apoptosis in HUVEC cells at 50 uM by MTT assay; format: functional, cell-based; conditions: Homo sapiens; how it was run: as §1
HUVEC [7] = test: Inhibition of nuclear DNA condensation in HUVEC cells at 25 uM after 24 hrs by acridine orange staining assay; format: functional, cell-based; conditions: Homo sapiens
How it was run: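 Serum/FGF-2-deprived HUVECs were treated with 25 µM for 24 h, then stained with acridine orange for 5 min. Nuclear condensation and fragmentation were examined by laser scanning confocal microscopy.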

HUVEC [8] = test: Induction of apoptosis in HUVEC cells at 100 uM by MTT assay; format: functional, cell-based; conditions: Homo sapiens; how it was run: as §1
HUVEC [9] = test: Decrease in integrin beta4 level in HUVEC cells at 25 uM after 48 hrs in absence of serum and FGF2; format: functional, Homo sapiens; how it was run: as §2
HUVEC [10] = test: Reduction of serum and FGF2 deprivation-induced apoptosis in HUVEC cells at 25 uM after 24 hrs; format: functional, Homo sapiens; set-up: scale not given: the % may be the effect or the level left; how it was run: as §3
HUVEC [11] = test: Decrease in serum and FGF2 deprivation-induced intracellular ROS level in HUVEC cells; format: functional, cell-based; conditions: Homo sapiens
How it was run: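 Intracellular ROS measured with the DCHF probe, which oxidises to fluorescent DCF. Cells were HUVECs in basal M199 lacking serum and FGF-2, exposed to 25 µM for 12, 24 and 48 h. Fluorescence was imaged by laser scanning confocal microscopy and expressed as relative DCF intensity per cell in the scanned area; n = 3.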

HUVEC [12] = test: Decrease in integrin beta4 level in HUVEC cells at 25 uM after 12 hrs in absence of serum and FGF2; format: functional, Homo sapiens; how it was run: as §2

CCOC(=O)c1c(-c2ccccc2Cl)nn(-c2ccccc2)c1C
Activity (HUVEC [1]): Active
Flu intensity (HUVEC [2]): 9.083
Activity (HUVEC [3]): Active
Activity (HUVEC [4]): Active
Activity (HUVEC [5]): Active
Activity (HUVEC [6]): Active
Activity (HUVEC [7]): Active
Activity (HUVEC [8]): Active
Flu intensity (HUVEC [9]): 13.14
Activity (HUVEC [10]): 19.16%
Activity (HUVEC [11]): Active
Flu intensity (HUVEC [12]): 6.307
